# Test results published in publication PMC3134314 (ACS chemical neuroscience, 2011).
# Several values for one entry are separate records, joined by “and”; a condition that tells them apart may be missing. Equal values may be shown once. Read-outs that look alike come from different tables or passages of the source.
# Assays:
# [1] = tested on: voltage-gated Na+ channels in CAD cells; format: cell-based
# In short: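 Steady-state fast inactivation in whole-cell clamped CAD cells used a 500 ms conditioning pulse. Test compound ranged 0.3–500 μM; control was DMSO vehicle. Recordings were taken 3–4 min after break-in and compared with drug-free cells. V1/2 and k came from single Boltzmann fits of each recording, averaged as mean ± SEM. n = 7 for V1/2, n = 6 for τinact. Student's t-test vs DMSO.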
# [2] = tested on: voltage-gated Na+ channels in CAD cells; format: cell-based; details: for Maximal fraction of current unavailable by depolarization: 20 mV, control 0.42 ± 0.02
# [3] = tested on: site 2 sodium channel; assay: Site 2 sodium channel binding; details: 10 μM, Cerep, data not shown
# [4] = tested on: voltage-gated Na+ channels in CAD cells; details: earlier study; cited from earlier work
# [5] = tested on: voltage-gated Na+ channels in CAD cells; details: 30 μM; cited from earlier work
# [6] = tested on: voltage-gated Na+ channels in CAD cells; assay: Recovery of Na+ channels from inactivation/block in CAD cells; format: cell-based; details: vs control
# In short: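 CAD cells under whole-cell clamp, test compound (100, 8.5 or 15 μM) or control. Cells were held at −120 mV and depolarized to 0 mV, for 5 s (slow inactivation) or a 10 ms prepulse. They were then returned to −120 mV for a variable recovery interval before a test step to 0 mV. Sweeps ran at 0.5 Hz for short recoveries and slower for longer ones.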
# [7] = tested on: voltage-gated Na+ channels in CAD cells; assay: Development of inhibition/slow inactivation of Na+ currents in CAD cells; format: cell-based; details: vehicle 0.52 ± 0.09
# [8] = tested on: voltage-gated Na+ channels in CAD cells; assay: Frequency; format: cell-based; details: 10 Hz; for Pulse in the train at which use-dependent block was first observed: 30-pulse train
# In short: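 CAD cells were whole-cell clamped at −80 mV and given a train of 30 pulses (20 ms to −10 mV) at 10 Hz, with test compound (100, 8.5 or 15 μM) or control. Available current was the peak at pulse N divided by the pulse 1 peak. 5–7 cells per condition, averaged ± SEM.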
# [9] = tested on: tibial-nerve injury (TNI) mechanical hypersensitivity; assay: Tibial-nerve injury; format: in vivo, Sprague–Dawley rats; details: rats, 10 mg/kg i.p.
# [10] = tested on: formalin-induced pain, chronic (late-phase) inflammatory pain; assay: Formalin-induced pain model; format: in vivo; details: mouse, i.p., the lower the percent the more effective the compound
# [11] = tested on: E18 rat cortical neurons; assay: KCl-induced Ca2+ influx, Fura-2 imaging; format: cell-based; details: 100 μM, 46.5 mM KCl
compound,measurement,setting,value
COC[C@@H](NC(C)=O)C(=O)NCc1ccc(COc2ccccc2F)cc1 [(R)-10],Shift in V1/2 of fast inactivation in the hyperpolarizing direction,[1]; 100 μM,17.6 mV
same,Fold lower IC50 for slow inactivation compared with (R)-4 (85 μM),[2],16 fold
same,Maximal fraction of current unavailable by depolarization,[2]; 100 μM,0.90 ± 0.007
same,"Displacement, site 2 sodium channel binding",[3],31–46%
"COC[C@@H](NC(C)=O)C(=O)NCc1ccccc1 [(R)-4, Lacosamide, reference compound]",Inhibition of peak Na+ currents,[4],~ 40%
same,Shift in V1/2 of fast inactivation,[5],0.7 mV
same,Time course of recovery from the 10-ms depolarization,[6]; 100 μM,not different from control
same,Recovery kinetics after 5 s depolarization (slow inactivation induced),"[6]; 100 μM, significant between 100–512 ms",slowed recovery kinetics
same,Fraction of current available at 8 s prepulse duration,[7]; 100 μM,0.32 ± 0.01
same,Peak current lower than control at the last pulse (pulse 30),[8]; 100 μM,~ 9%
same,Pulse in the train at which use-dependent block was first observed,[8]; 100 μM,~19 pulse
COC[C@@H](NC(C)=O)C(=O)NCc1ccc(OCc2cccc(F)c2)cc1 [(R)-7],Reversal of tactile hypersensitivity,"[9]; 14 days after TNI, 1 hour after administration",~ 90%
same,Mechanical withdrawal thresholds 24 hours after injection,"[9]; four weeks after TNI, 24 hours",returned to pre-drug levels
same,Time constant for inactivation (τinact),"[1]; 0.3 μM, DMSO 1.32 ± 0.12 ms",0.73 ± 0.05 ms
same,Shift in V1/2 of fast inactivation in the hyperpolarizing direction,[1]; 30 μM,~ 21.4 mV and 21.4 mV
same,V1/2 value for fast inactivation,"[1]; 30 μM, DMSO −63.2 ± 0.9 mV",−84.6 ± 1.2 mV
same,Time course of recovery from the 10-ms depolarization,[6]; 8.5 μM,slight slowing
same,Recovery kinetics after 5 s depolarization (slow inactivation induced),"[6]; 8.5 μM, significant between 100 ms to 2 s",slowed recovery kinetics
same,Fraction of current available at 8 s prepulse duration,[7]; 8.5 μM,0.20 ± 0.04
same,"Protection vs control, chronic (late-phase) inflammatory pain",[10]; 15 mg/kg,44%
same,Peak current lower than control at the last pulse (pulse 30),[8]; 8.5 μM,40%
same,Pulse in the train at which use-dependent block was first observed,[8]; 8.5 μM,3 pulse
same,Fraction of current available at −50 mV,"[2]; 30 μM, vs cells without drug",significantly decreased the fraction of current available
same,Maximal fraction of current unavailable by depolarization,[2]; 30 μM,0.91 ± 0.01
COC[C@H](NC(C)=O)C(=O)NCc1ccccc1 [(S)-4],Inhibition of peak Na+ currents,[4],no inhibition
same,Inhibition of Ca2+ amplitude (KCl-induced Ca2+ influx),[11],13.74 ± 1.26%
COC[C@@H](NC(C)=O)C(=O)NCc1ccc(-c2cccc(F)c2)cc1 [(R)-11],Shift in V1/2 of fast inactivation in the hyperpolarizing direction,[1]; 30 μM,8.0 mV
same,Time course of recovery from the 10-ms depolarization,[6]; 15 μM,not different from control
same,Recovery kinetics after 5 s depolarization (slow inactivation induced),"[6]; 15 μM, significant between 100 ms to 2 s",slowed recovery kinetics
same,Fraction of current available at 8 s prepulse duration,[7]; 15 μM,0.12 ± 0.04
same,"Protection vs control, chronic (late-phase) inflammatory pain",[10]; 12 mg/kg,97%
same,Peak current lower than control at the last pulse (pulse 30),[8]; 15 μM,45%
same,Pulse in the train at which use-dependent block was first observed,[8]; 15 μM,3 pulse
same,Maximal fraction of current unavailable by depolarization,[2]; 30 μM,0.94 ± 0.004
same,"Displacement, site 2 sodium channel binding",[3],31–46%
COC[C@H](NC(C)=O)C(=O)NCc1ccc(OCc2cccc(F)c2)cc1 [(S)-7],Shift in V1/2 of fast inactivation in the hyperpolarizing direction,[1]; 500 μM,19.9 mV
same,Fraction of current available at −50 mV,[2]; 500 μM (highest dose),reduced the available current but not to the extent observed with (R)-7
same,Potential above which (more depolarized) slow inactivation was observed,[2]; 5 s conditioning prepulses,> −80 mV
same,Maximal fraction of current unavailable by depolarization,[2]; 500 μM,0.76 ± 0.02
